For twelve compounds, IC50 and EC50 results are on record in ChEMBL document CHEMBL1124783, “Synthesis and structure-activity relationships of 6-substituted 2',3'-dideoxypurine nucleosides as potential anti-human immunodeficiency virus agents” (J Med Chem, 1990).

Where only a bound is given, the exact number is not on record here.

Experiment [1] is described as follows: The antiviral activity against HIV-1 in human peripheral blood mononuclear (PBM) cells expressed as inhibitory concentration. It is filed as functional. A digest of the protocol: (§1)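 PHA-stimulated human PBM cells infected with HIV-1 strain LAV-1 (about 63 000 dpm RT activity per 10^7 cells/10 mL medium), then drug added to duplicate or triplicate cultures. Incubated at 37 °C in 5% CO2 for 6 days. Supernatant RT activity measured on pelleted virus with (rA)n·(dT)12-18 template-primer, expressed as dpm/mL. EC50 taken from median-effect plot of dose-effect data.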

The nature of experiment [2]: The antiviral activity against HIV-1 in human peripheral blood mononuclear (PBM) cells expressed as median effective concentration. Particulars: read-out: ED50 (the source's name). The class given is functional. A digest of the protocol: as §1

On to `OCC1CCC(n2cnc3c(S)ncnc32)O1` (centres undefined), for which the IC50 in experiment [1] is greater than 100 µM. For the same compound, the EC50 in experiment [2] came to 53.9 µM.
For `Nc1ncnc2c1ncn2[C@H]1CC[C@@H](CO)O1`, in that order: greater than 100 µM and 0.62 µM.
On to `CN(C)c1ncnc2c1ncn2C1CCC(CO)O1` (centres undefined), for which the IC50 in experiment [1] was greater than 100 µM. In addition, the EC50 in experiment [2] turned out to be 2.3 µM.
For `CNc1ncnc2c1ncn2C1CCC(CO)O1` (centres undefined), in that order: greater than 100 µM and 0.26 µM.
In experiment [1], `CSc1ncnc2c1ncn2C1CCC(CO)O1` (centres undefined) came in with an IC50 greater than 100 µM. In addition, in experiment [2], the EC50 stood at 3.6 µM.
For `OC[C@@H]1CC[C@H](n2cnc3c(Cl)ncnc32)O1`, in that order: greater than 100 µM and 2.1 µM.
In experiment [1], `OC[C@@H]1CC[C@H](n2cnc3cncnc32)O1` returned an IC50 greater than 100 µM. In experiment [2], the EC50 was greater than 100 µM.
Consider `CNc1ncnc2c1ncn2C1OC(CO)CC1F` (centres undefined), for which the IC50 in experiment [1] was greater than 100 µM. In experiment [2], the EC50 came to 4.3 µM.
In turn, `CCNc1ncnc2c1ncn2C1CCC(CO)O1` (centres undefined) yielded an IC50 in experiment [1] greater than 100 µM. Further, the EC50 in experiment [2] came to 5.2 µM.
In turn, `OCC1CCC(n2cnc3c(NCc4ccccc4)ncnc32)O1` (centres undefined) showed an IC50 in experiment [1] of 10 µM. For the same compound, the EC50 in experiment [2] is greater than 100 µM.
The like results for `Nc1nc(O)c2ncn([C@H]3CC[C@@H](CO)O3)c2n1` were, in that order, greater than 100 µM and 0.88 µM.
In experiment [1], `O=c1[nH]cnc2c1ncn2[C@H]1CC[C@@H](CO)O1` [DIDANOSINE] displayed an IC50 greater than 100 µM. In addition, the EC50 in experiment [2] turned out to be 5.5 µM.

One may read the IC50 as the concentration that gives 50% inhibition. Lower therefore signals greater potency.
